Assay results from different studies.
Lines come from different studies, so protocols differ.
Target: Myotonin-protein kinase (DMPK, Homo sapiens, UniProt Q09013)

CNC(=O)c1cc(Oc2ccc(NC(=O)Nc3ccc(Cl)c(C(F)(F)F)c3)cc2)ccn1 — inhibition (enzyme activity, inhibitor; 0.3 µM): -9%
COc1ccc2c(O[C@@H]3C[C@H]4C(=O)N[C@]5(C(=O)O)CC5/C=C\CCCCC[C@H](NC(=O)OC5CCCC5)C(=O)N4C3)cc(-c3csc(NC(=O)C(C)C)n3)nc2c1C (stereo partly shown) — remaining binding (cell-free assay, competition with immobilised ligand; 1 µM): 83%
Cn1c2c(c3ccc(Cl)c(Cl)c31)C(C#N)C1(CCCC1)NC2=O (stereo not shown) — ΔTm (thermal stability, DSF; 10 µM): -0.2 °C
CN(C)C(=O)Cn1cc(-c2nc([C@@](C)(c3ccc(-c4cnc(N)nc4)cc3)C3CC3)no2)cn1 — remaining binding (cell-free assay, competition with immobilised ligand; 1 µM): 100%
O=C1Nc2ccc(Cl)cc2C1=Cc1cc(Cl)c(O)c(Cl)c1 — remaining signal (cell-free assay; 0.5 µM): 112%
C=CC(=O)Nc1cc(Nc2nccc(Nc3cc(Cl)c(F)cc3C(C)(C)O)n2)c(OC)cc1N1CC[C@@H](N(C)C)C1 — inhibition (enzyme activity, inhibitor; 1 µM): 11%
COc1cc(Cl)c(C(=O)N[C@@H](CN[C@H]2CC[C@@H](N)CC2)Cc2ccc(C#N)cc2)cc1-c1ccc(CN[C@H](C)c2ccc(C)cc2)o1 — remaining activity (enzyme activity, inhibitor; 1 µM): 100%
CC(=O)N1CCC(c2ccc(C(=O)NC(=N)N)cc2C(F)(F)F)CC1 — remaining binding (cell-free assay, competition with immobilised ligand; 1 µM): 100%
Cc1ccc(NC(=O)c2ccc(C)c(C(F)(F)F)c2)cc1C#Cc1nn(C2CCC(O)CC2)c2ncnc(N)c12 (stereo not shown) — remaining signal (cell-free assay; 10 µM): 91%
CC(C)CC(=O)N1CCc2nc(-c3ccc(Br)cc3)nc(N(C)Cc3ccccc3)c2C1 — remaining binding (cell-free assay, competition with immobilised ligand; 0.1 µM): 87%
N#CCCc1ccc2c(c1)-c1[nH]c3ccc([N+](=O)[O-])cc3c1CC(=O)N2 — remaining signal (cell-free assay; 0.5 µM): 89.8%
Cn1c2c(Cl)c(Cl)ccc2c2cc[nH]c(=O)c21 — ΔTm (thermal stability, DSF; 10 µM): 0 °C
CCCS(=O)(=O)Nc1ccc(F)c(C(=O)c2c[nH]c3ncc(-c4ccc(Cl)cc4)cc23)c1F — inhibition (enzyme activity, inhibitor; 1 µM): < 10%
C#Cc1cccc(Nc2ncnc3cc(OCCOC)c(OCCOC)cc23)c1 — remaining signal (cell-free assay; 0.5 µM): 96.9%
Cc1cnc(NC2CCOCC2)nc1-n1cnc(C(=O)NC(CN)c2cc(F)cc(Cl)c2)c1 (stereo not shown) — remaining activity (enzyme activity, inhibitor, radiometric; 1 µM): 95%
N#CC1c2c([nH]c3c(Cl)c(Cl)ccc23)C(=O)NC12CCCCC2 (racemic) — ΔTm (thermal stability, DSF; 10 µM): -0.6 °C
Cc1ccc(Nc2nccc(N(C)c3ccc4c(C)n(C)nc4c3)n2)cc1S(N)(=O)=O — inhibition (enzyme activity, inhibitor; 10 µM): -12%
Cn1c2c(Cl)c(Cl)ccc2c2cn[nH]c(=O)c21 — ΔTm (thermal stability, DSF; 10 µM): 0.4 °C
CCN(CC)CCNC(=O)c1c(C)[nH]c(/C=C2\C(=O)Nc3ccc(F)cc32)c1C — inhibition (enzyme activity, inhibitor; 0.3 µM): -8%
Cn1c2c(c3ccc(Cl)c(Cl)c31)C(C#N)C1(CCOCC1)NC2=O (stereo not shown) — ΔTm (thermal stability, DSF; 10 µM): 0 °C
COc1ccc2cc(OCC3(C(=O)O)CN(C(=O)c4ccc(F)cc4)C3)ccc2c1 — remaining binding (cell-free assay, competition with immobilised ligand; 1 µM): 76%
Cc1cc(NC(=O)c2cccc3cc(-c4cccc5[nH]nc(N)c45)ccc23)ccc1F — activity vs control (enzyme activity, inhibitor; 0.1 µM): 99%
O=C(NCc1ncc(C(F)(F)F)cc1Cl)c1ccc2c(c1)C1(CCS(=O)(=O)CC1)[C@@H](C1CC1)N2S(=O)(=O)c1ccc(F)cc1 — remaining binding (cell-free assay, competition with immobilised ligand; 1 µM): 86%
Cn1c2c(c3ccc(Cl)c(Cl)c31)C(C#N)C1(CCN(C(=O)OC(C)(C)C)CC1)NC2=O (racemic) — ΔTm (thermal stability, DSF; 10 µM): -0.5 °C
O=C(O)[C@H]1[C@H](Cn2nnc3ccccc3c2=O)CC[C@@H]1C(=O)c1ccc(OCCC2CCOCC2)cc1 — remaining binding (cell-free assay, competition with immobilised ligand; 1 µM): 83%
CC(C)(C)c1nc2c(s1)c1nc(N)ncc1c1ccc(NS(=O)(=O)c3c(F)cccc3F)c(F)c12 — remaining activity (enzyme activity, inhibitor, radiometric; 1 µM): 95%
O=C(O)c1cc(-c2ccc(C3CCNCC3)cc2)c2ccc(-c3ccc(C(F)(F)F)cc3)cc2c1 — remaining binding (cell-free assay, competition with immobilised ligand; 1 µM): 100%
O=C(Nc1cnn(-c2csc(C(=O)NC3COC3)c2)c1)Nc1ccccc1Cl — remaining activity (enzyme activity, inhibitor; 5 µM): 102%
